Experimental data gathered from unrelated publications.
Lines come from different studies, so protocols differ.
Target: cGMP-dependent protein kinase 1 (PRKG1, Homo sapiens, UniProt Q13976)
One construct used (Q13976 1-671): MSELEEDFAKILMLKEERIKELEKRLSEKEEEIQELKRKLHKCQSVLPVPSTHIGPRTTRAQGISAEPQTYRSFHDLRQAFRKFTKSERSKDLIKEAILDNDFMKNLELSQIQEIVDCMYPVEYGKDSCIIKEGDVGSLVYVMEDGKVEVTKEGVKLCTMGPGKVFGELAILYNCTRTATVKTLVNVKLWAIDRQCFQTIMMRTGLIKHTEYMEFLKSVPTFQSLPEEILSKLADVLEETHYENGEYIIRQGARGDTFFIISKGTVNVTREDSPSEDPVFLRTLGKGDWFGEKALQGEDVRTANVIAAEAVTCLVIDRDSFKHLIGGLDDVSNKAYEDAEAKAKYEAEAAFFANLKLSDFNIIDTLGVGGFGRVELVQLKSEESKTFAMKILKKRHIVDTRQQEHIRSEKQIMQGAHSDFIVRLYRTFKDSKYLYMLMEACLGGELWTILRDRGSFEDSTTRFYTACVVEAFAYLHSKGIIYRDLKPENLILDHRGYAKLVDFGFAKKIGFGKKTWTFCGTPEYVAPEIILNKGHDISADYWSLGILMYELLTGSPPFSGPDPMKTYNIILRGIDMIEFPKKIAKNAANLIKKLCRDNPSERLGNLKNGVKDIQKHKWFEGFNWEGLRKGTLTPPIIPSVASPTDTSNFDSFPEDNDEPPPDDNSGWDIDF

Structure (SMILES) | observed | action | technique | tested at | quantity | value
CCCOc1ccc(OC)c(F)c1C(=O)c1ccc(C(=O)N[C@@H]2CNC[C@H]2NC(=O)c2ccc3[nH]ncc3c2)cc1 | enzyme activity | inhibitor | – | 0.75 µM | remaining activity | 0%
Cc1ccc(C(=O)NCc2ccsc2)cc1C#Cc1cn(C(C)C)c2ncnc(N)c12 | enzyme activity | inhibitor | – | 1 µM | activity vs control | 87%
CC(C)(C)c1nc(-c2cccc(NS(=O)(=O)c3c(F)cccc3F)c2F)c(-c2ccnc(N)n2)s1 | enzyme activity | inhibitor | radiometric | 1 µM | remaining activity | 96%
Cc1cc(-n2nc(Cc3cc(F)cc(C(F)(F)F)c3)nc2C)ccc1C(N)=O | cell-free assay | – | competition with immobilised ligand | 1 µM | remaining binding | 100%
CCN(CC)c1ccc(C2=NNC(=O)CC2C)cc1[N+](=O)[O-] (stereo not shown) | enzyme activity | inhibitor | – | 10 µM | remaining activity | 83%
CNC(=O)Nc1ccc2c(c1)CC[C@@]21OC(=O)N(CC(=O)N(Cc2ccc(F)cc2)[C@@H](C)C(F)(F)F)C1=O | cell-free assay | – | competition with immobilised ligand | 1 µM | remaining binding | 100%
Cc1ccc(NC(=O)c2ccc(C)c(C(F)(F)F)c2)cc1C#Cc1nn(C2CCC(O)CC2)c2ncnc(N)c12 (stereo not shown) | cell-free assay | – | – | 10 µM | remaining signal | 118%
CCOc1cc(-c2nncn2C)ccc1Nc1ncc2cc(C)nc(NCC(C)(C)C)c2n1 | enzyme activity | inhibitor | FRET | 1 µM | inhibition | < 15%
COc1cc2ncnc(Nc3ccc(Oc4ccccc4)cc3C)c2cc1OC | enzyme activity | inhibitor | – | 1 µM | inhibition | 1%
Cn1cnc(Br)c1C1=CN(c2ncnc3[nH]cnc23)CCS1 | enzyme activity | inhibitor | radiometric | 2 µM | inhibition | 97.4%
CS(=O)(=O)N1CCCC(NC(=O)[C@H](CCC2CCCCC2)NC(=O)c2ccc(CNC(=O)c3cnc4ccccn34)cc2)C1 (stereo partly shown) | cell-free assay | – | competition with immobilised ligand | 0.1 µM | remaining binding | 100%
Cc1ccc(C(=O)Nc2ccc(CN3CCN(C)CC3)c(C(F)(F)F)c2)cc1C#Cc1cnc2cccnn12 | enzyme activity | inhibitor | – | 23.5 nM | remaining activity | 72%
c1ccc(N2CCN(Cc3nc4ccccc4[nH]3)CC2)nc1 | binding | – | competition with immobilised ligand | 1 µM | remaining binding | 100%
CNC(=O)c1cc(Oc2ccc(NC(=O)Nc3ccc(Cl)c(C(F)(F)F)c3)cc2)ccn1 | enzyme activity | inhibitor | – | 10 µM | inhibition | -2%
Cc1nc(C2CCN(C(=O)c3ccc(OC(F)(F)F)cc3N)CC2)c2ncc(N3CCN(C)CC3)cc2n1 | cell-free assay | – | competition with immobilised ligand | 1 µM | remaining binding | 100%
CC/C(=N\NC(=O)NCc1cccc(O)c1)c1ccc(O)c(C)c1O | enzyme activity | inhibitor | – | 0.1 µM | inhibition | 55.7%
